Bioassay records from PubChem.
Hits are enriched below; roughly 3.5% of the tested compounds scored in any of these assays.
RGS4 pot: potentiators or activators of RGS4; AID 463111; HEK293 M3R/inducible RGS4, carbachol calcium flux Fluo4; stronger effect = lower value; B-score at 10 µM; actives 0.92% (n = 310,000);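 active means B-score of the integrated calcium signal more than 4 SD below the library mean, with starting fluorescence not abnormally high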;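 further: negative B-score means reduced calcium response which marks RGS4 activation or potentiation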
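System: HEK293 FlpIn-TREx cells, stable M3R, doxycycline-inducible RGS4. Timing: overnight RGS4 induction, 30 min dye load 37 °C, 20 min compound RT. Also added: carbachol, ECmax concentration. Measured by: Fluo4 fluorescence kinetic imaging of calcium. Evaluation: integrated calcium ratio converted to B score.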
MrgX1 allo act: human MrgX1 positive allosteric modulation, primary screen | MrgX1-HEK293, Fluo-4 calcium flux, FDSS; stronger effect = higher value | B-score at 10 µM | actives 0.63% (n = 310,000);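 active means plate-corrected calcium response at least 3 library SD above typical, normal starting fluorescence, not activating the receptor alone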;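 further: compound read alongside a low EC10 to EC30 dose of BAM8-22 agonist; peak minus trough fluorescence over baseline measured at the second addition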
Target sequence (Q96LB2 whole entry, looked up): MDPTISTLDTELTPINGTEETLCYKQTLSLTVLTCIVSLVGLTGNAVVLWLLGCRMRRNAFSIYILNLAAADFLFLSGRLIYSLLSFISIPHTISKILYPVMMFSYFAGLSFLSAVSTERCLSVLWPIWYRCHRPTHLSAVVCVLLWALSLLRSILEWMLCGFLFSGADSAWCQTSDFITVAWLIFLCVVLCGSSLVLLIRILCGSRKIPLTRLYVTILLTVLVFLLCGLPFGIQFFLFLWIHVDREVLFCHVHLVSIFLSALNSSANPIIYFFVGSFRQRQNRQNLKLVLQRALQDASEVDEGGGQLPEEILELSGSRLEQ
MrgX1 ag: human MrgX1 receptor agonism, primary screen | actives 0.44% (n = 310,000) | MrgX1-HEK293 cells, Fluo-4 calcium fluorescence, agonist mode; stronger effect = higher value | Q96LB2 | AID 588627 | B-score at 10 µM;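 active means calcium response B-score plate-corrected fluorescence ratio at least 3 library SD, with starting fluorescence B-score inside 5 SD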
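Material – MrgX1-expressing HEK293 cells · Input – 15,000 cells seeded per well · Dosing – compound as first of three additions · Times – overnight seeding, then 1 h dark dye loading · Measured by – kinetic Fluo-4 NW fluorescence of intracellular calcium · Read-out – B-scored fluorescence response ratio · Benchmarks – positive and negative control wells on each plate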
RGS4 block: inhibitors of human RGS4. HEK293 M3R/RGS4 inducible, Fluo-4 calcium flux; stronger effect = higher value; triggered by carbachol at its EC20. P49798. B-score at 10 µM. actives 0.45% (n = 310,000);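 active means B-score, a plate-corrected calcium signal, over three deviations above library mean, with baseline fluorescence within five deviations of library mean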;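 further: RGS4 expression induced by doxycycline in cells with stable M3 receptor; B-score is computed from the integrated fluorescence ratio over baseline after carbachol; higher B-score means a larger calcium signal and so more RGS4 inhibition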
Target sequence (P49798 whole entry, looked up): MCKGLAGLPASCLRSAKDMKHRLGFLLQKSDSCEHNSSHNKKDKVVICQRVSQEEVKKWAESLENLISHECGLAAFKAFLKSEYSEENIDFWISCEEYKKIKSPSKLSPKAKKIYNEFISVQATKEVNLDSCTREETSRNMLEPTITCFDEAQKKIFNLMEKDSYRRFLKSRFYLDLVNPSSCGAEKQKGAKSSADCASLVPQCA
MrgX1 antagonist: blocks BAM8-22 activation of human MrgX1 receptor; Q96LB2; actives 1.3% (n = 310,000); MRGX1-HEK293 calcium flux, Fluo-4, BAM8-22 antagonism; stronger effect = lower value; B-score at 10 µM; AID 588676;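 active means calcium-response B-score plate-corrected more than 3 library SD below zero, starting fluorescence within 5 deviations, no agonist response on first addition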;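 further: peak minus trough fluorescence over baseline after final BAM8-22 challenge near maximal dose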
* marks the source's active call; other numbers are inactive results; i = inactive; · = no result shown.

SMILES	RGS4 pot	MrgX1 allo act	MrgX1 ag	RGS4 block	MrgX1 antagonist
CC1(C)CC(=O)C/C(=N/NC(=O)COc2ccc(Cl)cc2Cl)C1	i	i	i	i	i
Cc1ccc(NC(=O)CSc2ncn(-c3ccccc3)n2)cc1C	i	i	i	i	i
CCn1cc(C(=O)N2CCN(c3ccccn3)CC2)c(=O)c2cc(S(=O)(=O)N(C)C3CCCCC3)ccc21	i	i	i	i	i
COc1ccc(OC)c(N=C2SCCCN2C(=O)c2ccc(N3C(=O)CCC3=O)cc2)c1	i	i	i	i	i
Cc1nc2c(C(=O)N3CCN(C)CC3)cnn2c(C)c1Cc1ccc(Cl)cc1	i	i	i	i	i
COc1ccc(-c2csc(NC(=S)NC(=O)c3cccs3)n2)cc1OC	-7.3*	·	·	i	·
COc1ccccc1N1CCN(CC(O)COc2ccc(C)cc2C)CC1 (stereo not given)	i	i	i	i	i
CCOC(=O)c1sc(NC(=O)CSc2nc3c(cc2C#N)CCCCCC3)c(C#N)c1C	i	i	i	i	i
Cc1ccc(C(C)C)c(OCc2nn(CC(=O)c3ccc(OC(F)F)cc3)c3[n+]2CCCCC3)c1	i	i	i	i	-5.5*
COc1ccc(CCN2C(=NC(=O)CC(C)C)SC3CS(=O)(=O)CC32)cc1 (stereo not given)	i	i	i	i	i
Nc1ncnc(Oc2cccc3cccnc23)c1[N+](=O)[O-]	i	i	i	i	-5*
COc1ccc(CCN2CC(C(=O)N(C)Cc3c(C)n[nH]c3C)CCC2=O)cc1 (stereo not given)	i	·	·	i	·
CC1(C)Cc2c(C#N)c(NC3CCCCC3)nc(-c3ccco3)c2CO1	i	i	29*	i	i
O=C(OCn1ncc(Cl)c(Cl)c1=O)c1ccc(F)cc1	i	i	i	i	i
C/C(=N/Nc1ccc([N+](=O)[O-])cc1)c1c[nH]c2ccccc12	i	i	i	i	-4.9*
Cc1cc(OC(=O)c2ccccc2Cl)cc(=O)n1C	i	10*	i	i	i
CCCCNc1ccc(C(=O)O)cc1	i	i	i	i	i
CCc1ccc2nc(N(CCCN(C)C)C(=O)c3ccc(S(=O)(=O)N4CCCC4)cc3)sc2c1	-11*	i	i	i	i
CCOc1ccc(C(=O)Nc2ccc(NC(=O)c3cccs3)cc2)cc1[N+](=O)[O-]	i	i	i	i	-7.3*
CC(=O)Oc1cc(O)c2c(=O)c(OC(C)=O)c(-c3ccc(OC(C)=O)c(OC(C)=O)c3)oc2c1	i	8*	i	i	i
O=C(COC(=O)c1cc(=O)c2ccccc2o1)Nc1ccc2ccccc2c1	i	i	i	i	i
O=C(CCn1c(=S)oc2ccccc21)Nc1cc([N+](=O)[O-])ccc1F	i	i	i	i	i
O=C(c1nn(Cc2ccccc2)c(=O)c2ccccc12)N1CCc2ccccc2C1	-8.5*	i	i	i	i
CCOc1ccccc1NC(=O)C(Sc1ccccc1)c1ccccc1 (stereo not given)	-7.3*	i	i	i	-5*
COc1ccc(OC)c(NC(=O)c2cc(-c3cc(C)c(C)cc3O)n[nH]2)c1	i	i	i	i	i
SMILES	RGS4 pot	MrgX1 allo act	MrgX1 ag	RGS4 block	MrgX1 antagonist
O=c1c2ccccc2c(/C=N/NS(=O)(=O)c2ccccc2)c(O)n1-c1ccccn1	i	i	52*	i	i
O=S(=O)(Nc1ncccn1)c1ccc(F)cc1	i	i	i	i	i
CCc1nnc(NC(=O)CSc2nnc(-c3cc4ccccc4cc3O)n2CC)s1	i	i	i	i	i
CCC(=O)N/N=C/c1ccc(-c2ccc([N+](=O)[O-])cc2)o1	i	i	i	i	i
COCCN1Cc2cccc(C(=O)Nc3cccnc3)c2C1=O	·	i	i	·	i
O=[N+]([O-])c1ccc(S(=O)(=O)Nc2ccc(-c3ccc(N4CCCC4)nn3)cc2)cc1	i	6.7*	i	i	i
COc1cc(/C=C(/C#N)C(=O)NC(C)c2ccccc2)cc(OC)c1O (stereo not given)	i	i	59*	i	i
O=C1NN(c2ccccc2)C(=O)/C1=C\c1ccccc1	i	i	i	i	i
CCC(=O)Nc1cccc(C2=NOC3(C2)C[C@@H](C(N)=O)N(C(=O)c2ccccc2C(=O)c2ccccc2)C3)c1 (stereo not given in full)	i	i	i	i	-8*
O=C(NN1C(=O)/C(=C/c2ccc(O)c(O)c2)SC1=S)c1ccccc1	i	i	32*	i	i
O=C(N/N=C/c1ccc(OC(F)F)cc1OC(F)F)c1cccc(S(=O)(=O)N2CCOCC2)c1	i	i	i	i	i
CN1CCN(C2Cc3cc(F)ccc3Sc3ccc(Cl)cc32)CC1 (stereo not given)	-8.3*	i	i	i	i
CN(CC(=O)NCc1ccc(F)cc1)CC(=O)Nc1ccc(Cl)c(C(F)(F)F)c1	i	i	i	i	-5.6*
Cc1ccc(C2=Nc3ccccc3N(C(=O)c3ccccc3)C(C)C2)cc1 (stereo not given)	i	i	i	i	-8.9*
COc1cc([N+](=O)[O-])ccc1NC(=O)CN1CCN(C(=O)c2ccco2)CC1	i	i	i	i	-4.7*
COc1cc(CNCc2cc(OC)c(OC)c(OC)c2)cc(OC)c1	i	i	i	i	i
CCOC(=O)c1cn2nc(SCc3ccccc3)nc2nc1C	i	i	i	i	i
O=C(O)CC1c2ccccc2CCN1S(=O)(=O)c1cccs1 (stereo not given)	i	i	i	i	i
COc1cccc(NC(=O)C(c2ccccc2)N2CCCCC2)c1 (stereo not given)	-7*	i	i	i	i
Cc1cc(-c2ccco2)n2c(nc3ccccc32)c1C#N	i	i	i	i	i
O=C(O)C(c1ccccc1)N1CCCCC1 (stereo not given)	i	i	i	i	-4.7*
Cc1cc(C(=O)NNc2ccc(C(C)C)cc2)n(C(C)(C)C)n1	i	i	i	i	i
COc1cc(/C=N/Nc2nc(-c3ccc(S(=O)(=O)N(C)C)cc3)cs2)ccc1O	-7.4*	i	i	i	i
CCOc1ccc(NC(=O)CN(C)C(=O)CCNC(=O)c2ccc(Br)cc2)cc1OCC	i	i	i	i	i
